KCNQ1 block = inhibitors of human KCNQ1 potassium channel. CHO-K1 KCNQ1, FluxOR thallium flux fluorescence; active compounds read high. P51787. AID 2642. B-score at 10 µM. actives 1.3% (n = 310,000);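 active means compounds whose thallium flux B-score, printed positive for inhibition, exceeds three library SD while starting fluorescence stays within three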;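 further: channel opened by potassium depolarization with thallium stimulus after 20 min compound exposure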
KCNK3 block = human KCNK3 channel inhibition, primary screen | O14649 | CHO-KCNK3 thallium flux, FluxOR fluorescence; active compounds read low | B-score at 10 µM | actives 0.84% (n = 340,000);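 active means B-score under library mean minus 4 SD, starting fluorescence ratio at most library mean plus 5 SD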;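 further: more negative B-score means stronger inhibition of thallium flux through KCNK3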
hERG protect = shields human hERG channel from block by proarrhythmic agents. activation (rescue from dofetilide block), less the hit threshold, % at 10 µM. Q12809. AID 1511. actives 0.51% (n = 310,000). CHO-hERG, FluxOR thallium flux, dofetilide IC70 present;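 active means activation above the mean of controls blocked by dofetilide plus 5 SD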;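 further: thallium influx through hERG after potassium depolarization seen as dye fluorescence rise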
KCNK9 block = inhibitors of human KCNK9 two-pore domain potassium channel | actives 1.2% (n = 310,000) | Q9NPC2 | B-score at 10 µM | HEK293 KCNK9, FluxOR thallium flux fluorescence; active compounds read low;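 active means ratio B-score over 3 SD below the library mean, with starting fluorescence within 5 SD of its mean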;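 further: negative B-score means less thallium flux so channel inhibition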
Target sequence (Q9NPC2 whole entry, looked up, the tested form may be a part): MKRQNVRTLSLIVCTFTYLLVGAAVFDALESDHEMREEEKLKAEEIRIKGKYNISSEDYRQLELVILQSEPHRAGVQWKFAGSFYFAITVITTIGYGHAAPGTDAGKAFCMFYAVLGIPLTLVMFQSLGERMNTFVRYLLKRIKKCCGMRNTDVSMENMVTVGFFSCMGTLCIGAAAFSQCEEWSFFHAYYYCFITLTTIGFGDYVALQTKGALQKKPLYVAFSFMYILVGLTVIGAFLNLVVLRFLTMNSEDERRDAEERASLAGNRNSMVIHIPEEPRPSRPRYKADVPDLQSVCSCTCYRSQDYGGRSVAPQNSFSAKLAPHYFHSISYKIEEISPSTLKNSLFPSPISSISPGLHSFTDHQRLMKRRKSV
KCNQ1 pot = human KCNQ1 channel potentiation or activation. P51787. CHO-K1 KCNQ1, thallium flux FluxOR fluorescence; active compounds read high. B-score at 10 µM. actives 0.35% (n = 310,000). AID 2648;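 active means fluorescence ratio B-score, a plate-corrected score, at least three library SD, with initial intensity B-score within 5 SD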
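System: Stable KCNQ1 CHO-K1 line | Incubation: 90 min dye loading and 20 min compound exposure, both at room temperature | Measure: Ratio B score | Medium: Assay buffer for compound exposure, DMSO matched across wells | Compound dosing: Single-concentration screen | Probe or stimulus: K+/Tl+ depolarizing stimulus | Measured by: Kinetic FluxOR fluorescence, 10 s baseline plus 110 s post-stimulus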
Kir21 inh = inhibitors of mouse Kir2.1 inward-rectifier potassium channel; HEK293-Kir2.1, FluxOR thallium flux fluorescence; active compounds read low; actives 0.85% (n = 310,000); AID 1672; P35561; B-score at 10 µM;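 active means fluorescence ratio B-score at or below minus 3 SD of library scores, with starting-brightness B-score within 2 SD, cut at about -4.2 in these data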;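 further: channel flux triggered by added potassium and thallium sulfate stimulus; B-score of peak minus minimum fluorescence over baseline after thallium stimulus; more negative B-score means stronger Kir2.1 block with less thallium influx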
KCNK9 block conf = human KCNK9 inhibitor confirmation; shares compounds with KCNK9 block; HEK293 KCNK9 cells, FluxOR thallium flux fluorescence; inhibition, % at 10 µM; actives 43% (n = 4,900);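 active means thallium signal inhibited by more than 5 SD of the compound-free buffer control wells, on both duplicate plates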;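 further: 0% = assay buffer control wells without compound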
Kir2-1 spec = mouse Kir2.1 off-target activity of KCNK9 modulators; shares compounds with KCNK9 block; Kir2.1 cells, FluxOR thallium flux fluorescence; inhibition, % at 10 µM; actives 4% (n = 4,900);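 active means thallium signal drop more than 5 SD beyond the mean of the no-compound control wells, seen in both duplicate plates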;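 further: signal is fluorescence rise after thallium addition divided by baseline fluorescence; plate controls were assay buffer only for no effect and full block by chlorpromazine control for full effect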
KCNK9 uninduced = second check of KCNK9 modulator effects in non-induced HEK293 cells | AID 492997 | shares compounds with KCNK9 block | inhibition, % at 10 µM | actives 40% (n = 4,900) | FluxOR thallium flux;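 active means thallium signal drop beyond 5 SD of the untreated control mean, on both duplicate plates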;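 further: plate controls were buffer only IC0 wells for no effect and SID17386958 at its maximal inhibitory level for full effect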
* hit, by the source's call; i = inactive; . = no result given. An excerpt weighted towards active compounds, which were near 3.7% of everything screened.

SMILES | KCNQ1 block | KCNK3 block | hERG protect | KCNK9 block | KCNQ1 pot | Kir21 inh | KCNK9 block conf | Kir2-1 spec | KCNK9 uninduced
CCNC(=O)n1nccc1C(C)Oc1ccccc1 (centres undefined) | i | i | -7.3 | i | i | 4.07e-16 | . | . | .
CCCC(=NCCc1c(C)[nH]c2ccccc12)C1=C(O)CC(c2ccccc2)CC1=O (centres undefined) | i | i | -7.8 | i | i | -1.61 | i | i | i
O=C1CC(N(CCc2ccccc2)C(=S)Nc2cc(Cl)ccc2Cl)C(=O)N1c1c(Cl)cccc1Cl (centres undefined) | i | i | -3.6 | -9.58* | i | 1 | 42.0%* | i | i
Cc1cc(C(=O)COC(=O)/C=C/c2ccco2)c(C)n1C | . | i | . | . | . | . | . | . | .
CC(NC(=O)C1CCC(C(=O)NC(C)c2ccccc2)CC1)c1ccccc1 (centres undefined) | i | i | -6.3 | i | i | 0.25 | . | . | .
COC(=O)c1c(N)sc2c1CCN(c1ncc(C(F)(F)F)cc1Cl)C2 | i | i | -4.0 | -9.45* | i | -0.42 | 38.0%* | i | i
CC(=O)C1CCN(Cc2ccccc2)CC1 | i | i | -0.2 | i | i | 0 | . | . | .
CC(C)(C)c1ccc(C(=O)N2CCN(c3ccc(N4CCOCC4)nn3)CC2)cc1 | i | i | -13.9 | i | i | 0 | . | . | .
CC(Cl)C(=O)N1c2ccccc2CCc2ccccc21 (centres undefined) | i | i | -10.3 | i | i | -1.62 | . | . | .
O=C(NCCc1nc2ccc(Cl)cc2[nH]1)C1CCC(=O)N(Cc2cccc(F)c2)C1 (centres undefined) | i | i | -4.5 | i | i | -0.05 | . | . | .
C#CCCOC(=O)N1C2=NC(C(=O)OC)=C(C(=O)OC)[C@@H]3N(C)c4ccccc4[C@]23C[C@H]1C(=O)OC | i | i | -9.0 | i | i | 0.31 | . | . | .
Cc1cc(C)cc(SCc2noc(C(=O)NCCC(C)C)c2C(=O)NCCC(C)C)c1 | i | i | -7.4 | i | i | 0.06 | i | i | i
Cc1cccc(CN2CCN(c3ncccn3)CC2)c1 | i | i | 1.8 | i | i | -0.65 | . | . | .
CSc1ccccc1NC(=O)N1CCCC(C(=O)c2ccc3c(c2)OCO3)C1 (centres undefined) | i | i | -10.8 | i | i | -0.74 | i | i | i
CC1CCC(C(C)C)C(OC(=O)COC(=O)c2ccc(N)cc2)C1 (centres undefined) | i | i | -3.0 | i | i | 0.59 | i | i | i
Cc1ccccc1N=C(NOCc1ccc(Cl)cc1Cl)c1nonc1N | i | i | -11.4 | -16.1* | i | 1.47 | 81.5%* | i | 46.0%*
CCOc1ccccc1N(C)C(=O)c1cn(C)c(=O)c2ccccc12 | i | i | -6.6 | i | i | -0.02 | . | . | .
COc1cc(C)c(NC(=O)C(=S)NCCc2ccccc2)cc1C | i | i | -12.0 | i | i | 1.25 | i | i | i
CSCCC(NS(=O)(=O)c1ccc(C)cc1)C(=O)N1CCN(C(c2ccccc2)c2ccccc2)CC1 (centres undefined) | i | i | -14.1 | -9.35* | i | 0.18 | 35.0%* | i | 32.0%*
C/C(=C\c1ccccc1)C(=O)N1CCN(c2cccc(C(F)(F)F)c2)CC1 | i | i | -9.6 | i | i | 0.22 | i | i | i
CCOc1ccc(-c2nc(CSCC(=O)NC3CCCc4ccccc43)c(C)o2)cc1 (centres undefined) | 6* | i | -9.1 | -8.3* | i | 0.21 | 43.5%* | i | 42.0%*
O=C(Nc1nnc(C2CC2)s1)C1Cc2ccccc2CN1S(=O)(=O)c1ccccc1F (centres undefined) | i | i | -2.9 | i | i | -3.38 | . | . | .
COC(=O)c1cc(-c2ccc3c(c2)OCO3)nc2ccccc12 | i | i | -3.7 | i | i | 1.04 | . | . | .
O=C(NCCO)N1c2ccccc2Sc2ccccc21 | i | i | -3.0 | i | i | -0.01 | . | . | .
CCOc1cc(C(=O)OCC(=O)Nc2cc(C)on2)cc(OCC)c1OCC | i | i | -10.4 | i | i | -0.94 | . | . | .
SMILES | KCNQ1 block | KCNK3 block | hERG protect | KCNK9 block | KCNQ1 pot | Kir21 inh | KCNK9 block conf | Kir2-1 spec | KCNK9 uninduced
COCC1CCN(C(=O)c2cc(COc3ccc4ncccc4c3)on2)CC1 | i | i | -18.9 | i | i | -1.59 | . | . | .
Cn1c2ccccc2c2nnc(SCC(=O)Nc3cccc(O)c3)nc21 | i | i | -6.8 | i | i | 1.01 | . | . | .
COC(=O)c1cc(-c2ccc(OC)c(OC)c2)c2c(=O)[nH]c(=O)n(C)c2n1 | i | i | -2.6 | i | i | -0.6 | . | . | .
COc1cc(/C=C(/C#N)C(=O)NCc2ccccc2)cc(OC)c1OC | i | i | -7.7 | i | i | 0.12 | . | . | .
CCOC(=O)C1=C(CC)Nc2ccccc2N=C1NC(=O)c1oc2ccccc2c1C | i | i | -34.2 | -11.1* | i | -0.04 | 35.0%* | i | 27.0%*
CN1CC(=O)N2[C@H](c3ccc4c(c3)OCO4)c3[nH]c4ccccc4c3C[C@@H]2C1=O | i | i | -1.0 | i | i | -0.23 | . | . | .
Cc1cc(C)c(NC(=O)/C(C#N)=C/c2ccc(OCc3ccc(F)cc3)cc2)c(C)c1 | i | i | -11.4 | i | i | 0 | i | i | i
COC(=O)c1ccc(C(=O)OC)c(NC(=O)CN(C)Cc2ccccc2)c1 | i | i | -19.9 | -11.3* | i | 1.06 | 71.0%* | i | 36.0%*
CCC(c1nnnn1CCc1ccccc1)N(Cc1ccco1)Cc1cc2cccc(C)c2[nH]c1=O (centres undefined) | 7* | i | -11.5 | -10.5* | i | -1.73 | 33.0%* | i | 29.5%*
Cc1ccc(-c2nc(N)sc2CC(=O)OCC(=O)N2C(C)CCCC2C)cc1 (centres undefined) | i | i | -7.5 | i | i | 1.21 | i | i | i
O=C(COc1ccccc1Br)Nc1ccc2c(c1)OCCCO2 | i | i | 1.9 | i | i | 1.32 | . | . | .
COc1cc(C)c(NC(=O)C(=S)NCc2ccccc2)cc1C | i | i | 3.0 | i | i | 0.76 | i | i | 27.0%*
COc1ccccc1/C=C(/CC(=O)NCc1ccccc1)c1nc2ccccc2s1 | i | i | -15.9 | -9.68* | i | 2.06 | 70.5%* | i | i
O=C(CN1C(=O)C2C3C=CC(C3)C2C1=O)Nc1ccc(S(=O)(=O)N2CCCCC2)cc1 (centres undefined) | i | i | -9.1 | i | i | 1.76 | . | . | .
CN1CCN(C2=Cc3ccccc3Sc3cc(F)c(Cl)cc32)CC1 | i | i | -27.5 | i | i | -1.69 | . | . | .
Cc1ccc2c(Cl)c(C)c(N3CCCCC3)nc2n1 | i | i | -6.0 | i | i | -1.2 | i | i | i

Compound activity deposited in PubChem by Johns Hopkins Ion Channel Center.
